Screens as filed in PubChem.
A selection: hits, their analogues and other compounds. The true share with any hit is near 2.9%.
VIM-2 inh: inhibitors of Pseudomonas aeruginosa VIM-2 metallo-beta-lactamase | purified VIM-2, nitrocefin hydrolysis, epi-absorbance fluorescence | inhibition, % at 5.6 µM | actives 0.89% (n = 290,000);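 active = inhibition above the mean of all tested compounds plus 3 SD, cutoff set per screening run, cut at about 7.5% in these data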;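 note: red hydrolysis product quenches plate fluorescence so inhibitors raise well fluorescence; 0% = enzyme with DMSO and 100% = DMSO without enzyme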
NALP3 yeast inh: NALP3 inhibition in yeast. Yeast reconstituted NLRP3/ASC/caspase-1, beta-gal luminescence, 24 h. inhibition, % at 10 µM. actives 0.39% (n = 330,000);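 active = inhibition of 50% or more; inactive = inhibition below 50%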;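 note: plate controls were induced DMSO wells for no effect and uninduced yeast grown without galactose for full effect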
IMP-1 inhibitor: inhibitors of Pseudomonas aeruginosa IMP-1 metallo-beta-lactamase. purified IMP-1, nitrocefin hydrolysis, epi-absorbance fluorescence. actives 0.45% (n = 290,000). inhibition, % at 5.6 µM;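 active = inhibition above the mean plus 3 SD of all compounds in the same screening run, cut at about 4.5% in these data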;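 note: 0% = IMP-1 with DMSO and 100% = DMSO wells lacking enzyme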
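Assay system: purified recombinant IMP-1 beta-lactamase. Input: IMP-1 0.2 nM before substrate addition. Buffer or medium: Zinc- and detergent-supplemented HEPES buffer, pH 7.1. Schedule: 25 °C, 15 min preincubation, 25 min reaction. Signal: Epi-absorbance fluorescence, 480 nm excitation, 530 nm emission. Evaluation: percent inhibition from optical density relative to buffer-blank wells.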
Mot1-301 SUMO: SUMOylation pathway inhibition by Mot1-301 growth rescue; S. cerevisiae Mot1-301 growth rescue, ATP luminescence, 38.5C; percent above DMSO median, 100 means doubled; growth rescue, % at 18.8 µM; actives 1% (n = 320,000); AID 2716;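 active = every valid replicate shows activation above 250% relative to neutral control wells; inactive = the rest, any valid replicate at or below 250%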;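 note: OY570 slx delta 5 strain wells were the positive control but not used for scaling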
NALP1 yeast inh: NALP1 inhibition; S. cerevisiae NALP1/ASC/caspase-1 growth, X-gal OD620, 72 h; inhibition, % at 10 µM; actives 0.61% (n = 280,000); in the data active = inhibition mostly above about 24%, no sharp cut-off; inactive = mostly below about 32%
PolyA inh: yeast polyadenylation inhibition; S. cerevisiae SKY197-pL101 polyadenylation reporter, beta-gal luminescence; efflux-impaired pdr1/pdr3 knockout yeast; score 100 = 6 SD above DMSO; activity score, % at 12 µM; actives 0.02% (n = 300,000); AID 1875;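 active = lowest replicate activity score at least 50, where 100 means six control SD above control mean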;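 note: yeast exposed to compound for 9 h at 30 °C; higher score means more reporter readthrough which indicates perturbed polyadenylation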
Starred values were filed as active, the others as inactive.

For CC(Oc1cc2oc(=O)c3c(c2cc1Cl)CCC3)C(=O)NCCCN1CCOCC1 (stereo not drawn) the results were VIM-2 inh -1, NALP3 yeast inh 16, IMP-1 inhibitor -2, Mot1-301 SUMO -4, NALP1 yeast inh 3 and PolyA inh 35.
For Cc1nn(-c2ccccc2)c(OC(=O)c2cccs2)c1S(=O)(=O)c1ccc([N+](=O)[O-])cc1 the results were VIM-2 inh -1, NALP3 yeast inh 12, IMP-1 inhibitor 4.8*, Mot1-301 SUMO -15, NALP1 yeast inh 14 and PolyA inh 4.
`CCc1nc2ccccc2c(C(=O)Nc2ccc(F)cc2)c1C` gave VIM-2 inh -2, NALP3 yeast inh 22, IMP-1 inhibitor -4, Mot1-301 SUMO 13, NALP1 yeast inh -2 and PolyA inh 14.
Screening Cc1cc([N+](=O)[O-])cc2c1NCC1CC=CC21 (stereo not drawn) returned VIM-2 inh -3, NALP3 yeast inh 23, IMP-1 inhibitor -4, Mot1-301 SUMO 2, NALP1 yeast inh 32 and PolyA inh -3.
For N#Cc1sc(=O)[nH]c1Cl the results were NALP3 yeast inh -1, Mot1-301 SUMO 0 and PolyA inh -11.
Cc1cc(N)n2nc(C)c(-c3ccc(Cl)cc3)c2n1 was read as VIM-2 inh -3, NALP3 yeast inh 20, IMP-1 inhibitor -4, NALP1 yeast inh 33* and PolyA inh -18.
COc1ccc(C2CCCN2CC(O)COc2ccccc2C(C)C)cc1 (stereo not drawn) was read as VIM-2 inh 1, NALP3 yeast inh 13, IMP-1 inhibitor -1, Mot1-301 SUMO 11, NALP1 yeast inh 14 and PolyA inh -1.
S=C(NCc1ccccc1)NC1CCSc2ccccc21 (stereo not drawn) was read as VIM-2 inh -4, NALP3 yeast inh 24, IMP-1 inhibitor -2, Mot1-301 SUMO 84, NALP1 yeast inh 27* and PolyA inh 0.
`Cc1ccc(N2C(=O)CC(Sc3ccccc3C(=O)O)C2=O)cc1` (stereo not drawn) gave VIM-2 inh -1, NALP3 yeast inh 15, IMP-1 inhibitor -2, Mot1-301 SUMO 81, NALP1 yeast inh 63* and PolyA inh 0.
CCOc1ccc(NC(=O)CCSc2ccc(C)cc2)cc1 was read as VIM-2 inh 1, NALP3 yeast inh 37, IMP-1 inhibitor 0, Mot1-301 SUMO 5, NALP1 yeast inh 38 and PolyA inh 22.
COc1ccc(OC)c(CC(=O)N2CCc3cc(OC)c(OC)cc3C2)c1 was read as VIM-2 inh -1, NALP3 yeast inh -14, IMP-1 inhibitor -5, Mot1-301 SUMO -18, NALP1 yeast inh -8 and PolyA inh -1.
Screening CCN(c1ccc(OC)cc1)S(=O)(=O)c1nnc(NC(=O)COc2ccccc2)s1 returned VIM-2 inh -3, NALP3 yeast inh 9, IMP-1 inhibitor -2, Mot1-301 SUMO 23, NALP1 yeast inh -4 and PolyA inh -7.
COc1ccc(-c2nnn(CC(=O)N3CCN(c4ccccc4OC)CC3)n2)cc1OC was read as VIM-2 inh -3, NALP3 yeast inh 1, IMP-1 inhibitor -3, Mot1-301 SUMO -22, NALP1 yeast inh 22 and PolyA inh 10.
Screening Cc1oc2c(cc(NS(=O)(=O)c3ccc(C(C)C)cc3)c3ccccc32)c1C(=O)O returned VIM-2 inh 2, NALP3 yeast inh 18, IMP-1 inhibitor 8.9*, Mot1-301 SUMO 7, NALP1 yeast inh 1 and PolyA inh 14.
CC(N)=Nc1ccc([N+](=O)[O-])cc1 was read as VIM-2 inh -1, NALP3 yeast inh 8, IMP-1 inhibitor -2, Mot1-301 SUMO 129, NALP1 yeast inh 16 and PolyA inh -4.
`CCCN1CCN(CCCNC(=O)C2CCCN(c3nc4ccc(OCC)cc4s3)C2)CC1` (stereo not drawn) gave VIM-2 inh -4, NALP3 yeast inh -10, IMP-1 inhibitor -3, Mot1-301 SUMO -3, NALP1 yeast inh 11 and PolyA inh 3.
`Cc1ccc2nc3c(cc(C(=O)NC4CCCCC4)c(=N)n3C3CCCCC3)c(=O)n2c1` gave VIM-2 inh 5, NALP3 yeast inh 30, IMP-1 inhibitor -3, Mot1-301 SUMO -18, NALP1 yeast inh 3 and PolyA inh 9.
For CCCN1CCN(CCCNC(=O)CCNC(=O)Cn2ccc3ccccc3c2=O)CC1 the results were VIM-2 inh 1, NALP3 yeast inh 9, IMP-1 inhibitor 5.4*, NALP1 yeast inh 50 and PolyA inh 1.
Screening COCCCNc1nc(-c2ccc(Cl)cc2)nc2ccccc12 returned VIM-2 inh 0, NALP3 yeast inh 26, IMP-1 inhibitor -2, Mot1-301 SUMO 16, NALP1 yeast inh 36* and PolyA inh -5.
Screening O=C(Cn1ncc2c1-c1ccccc1OC2)Nc1cccc(Cl)c1 returned VIM-2 inh -6, NALP3 yeast inh 20, IMP-1 inhibitor -5, Mot1-301 SUMO 7, NALP1 yeast inh 38* and PolyA inh 3.
Cc1cc(Cl)c2oc(C(=O)N3CCN(c4ccncc4)CC3)c(C)c2c1 was read as VIM-2 inh 7.8*, NALP3 yeast inh 25, IMP-1 inhibitor -4, Mot1-301 SUMO 450*, NALP1 yeast inh 19 and PolyA inh 19.
For CCn1ccc(C(=O)Nc2ccsc2C(=O)OC)n1 the results were VIM-2 inh 6, NALP3 yeast inh 37, IMP-1 inhibitor 0, Mot1-301 SUMO -12, NALP1 yeast inh 28 and PolyA inh -19.
O=C(NCCCN1CCCCC1)c1ccc2c(c1)NC(=O)C(N1CCCCC1)S2 (stereo not drawn) was read as VIM-2 inh 0, NALP3 yeast inh 15, IMP-1 inhibitor 5.2*, Mot1-301 SUMO -10, NALP1 yeast inh 18 and PolyA inh 8.
CC(C)C(=O)Nc1cccc(C(=O)Nc2ccc(S(=O)(=O)N3CCOCC3)cc2)c1 was read as VIM-2 inh -1, NALP3 yeast inh 17, IMP-1 inhibitor -4, Mot1-301 SUMO -1, NALP1 yeast inh 16 and PolyA inh 3.
CC(C)N1C(=O)S/C(=C/c2ccc3c(c2)n(C)c(=O)n3C)C1=O was read as VIM-2 inh -1, NALP3 yeast inh 5, IMP-1 inhibitor -5, Mot1-301 SUMO 6, NALP1 yeast inh 14 and PolyA inh -30.
For Cc1cccn2c(=O)c3cc(C(=O)N4CCOCC4)n(C)c3nc12 the results were VIM-2 inh 8.2*, NALP3 yeast inh 15, IMP-1 inhibitor -1, Mot1-301 SUMO -7, NALP1 yeast inh 12 and PolyA inh 3.
Screening Cc1sc(NC(=O)CSc2nc(N)cc(N)n2)c(C#N)c1C returned VIM-2 inh 1, NALP3 yeast inh -5, IMP-1 inhibitor -1, Mot1-301 SUMO 319* and PolyA inh -1.
